Experimental data taken from ChEMBL document CHEMBL5625176, “Immunosuppressive effects of new thiophene-based KV1.3 inhibitors” (Eur J Med Chem, 2023).
Converted amounts (≈) assume the structure as drawn. The source made the active and inactive calls. No cut-off for these calls is given here.

Columns and labels:
T-cell [1] = assay: Inhibition of human PBMC derived PHA-activated T-lymphocytes activation assessed as inhibition of colony formation by measuring reduction in colony forming units at 30 uM incubated for 5 days by bright-field microscopic analysis; type: functional, cell-based; conditions: time 5.0 day
How it was run: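 PBMC at 1.5 × 10⁶ cells/mL treated with compounds (30 μM) together with PHA-L (240 ng/mL) for 5 days in RPMI with 10% heat-inactivated bovine calf serum and 2 mM L-glutamine. After medium removal, wells imaged by bright-field microscopy at 2× and colonies (CFU) counted. Mean ± SD of 3 experiments.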

[2] = biological target: Potassium voltage-gated channel subfamily A member 5 (Homo sapiens) (UniProt P22460); assay: Inhibition of Kv1.5 (unknown origin) expressed in Xenopus laevis Oocyte cells by electrophysiological recordings relative to control; type: cell-based; conditions: concentration not given here
How it was run: (§1)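 Kv1.x cRNA expressed in defolliculated Xenopus oocytes and recorded by two-electrode voltage clamp 1–4 days after injection, at 18–22 °C in ND96 pH 7.5. 1 s pulses, analysed at 0 mV. Compounds applied at rising concentrations with ≤0.5% DMSO, and current inhibition relative to control fitted with the Hill equation.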

[3] = biological target: T1, Potassium voltage-gated channel subfamily A member 3 (Homo sapiens, UniProt P22001); assay: Inhibition of Kv1.3 in human PBMC derived PHA-activated T-lymphocytes assessed as reduction in intracellular calcium level at 5 uM incubated for 2 hrs by Fluo-4 Ca2+ based flow cytometric analysis relative to control; type: cell-based; conditions: T-lymphocyte
How it was run: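 PBMC activated 5 days with PHA, then given compounds at 5 μM for 2 h. Scraped and loaded with Fluo-4 (2 μM) plus anti-CD3-APC at 37 °C for 1 h, washed, and held 30 min at 37 °C with compound (5 μM) before flow cytometry. Fluo-4 MFI of the CD3⁺ gate, 3 replicates, normalized to untreated control; n = 4.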

T-cell line [4] = assay: Cytotoxicity against human PBMC derived PHA-activated T-lymphocytes assessed as effect on cell viability by trypan blue staining based analysis; type: toxicity; conditions: 30 µM
How it was run: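 PBMC purified by Ficoll gradient with red-cell lysis, seeded at 1.5 × 10⁶ cells/mL in RPMI with 10% heat-inactivated serum and 2 mM L-glutamine. Activated with PHA-L 240 ng/mL alongside compounds at 30 μM. Viability of treated versus untreated cells judged by trypan blue staining.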

[5] = Thermodynamic solubility of the compound at pH 7.4 incubated for 24 hrs under shaking condition by HPLC analysis; type: physicochemical; conditions: buffer, read-out: Therm_solubility
How it was run: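 Supernatant diluted 1:2 or 1:10 in 0.1% TFA/MeCN 1:1 and quantified by reversed-phase UPLC at 290 nm against a 7-point calibration (1–100 μM). Mean of two independent experiments, in μM.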

[6] = biological target: T1, Potassium voltage-gated channel subfamily A member 3; assay: Inhibition of human Kv1.3 expressed in Xenopus laevis Oocyte cells by Electrophysiology recording; type: cell-based
How it was run: (§2)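 Human Kv1.3 cRNA injected into defolliculated Xenopus oocytes. Two-electrode voltage clamp 1–4 days later at 18–22 °C in ND96 (pH 7.5). Currents evoked by 1 s depolarizations, with inhibition read at the 0 mV step. Compounds from DMSO stock at ≤0.5% DMSO, either single 10 μM or rising concentrations fitted with the Hill equation for IC50.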

[7] = biological target: Potassium voltage-gated channel subfamily A member 4 (Homo sapiens) (UniProt P22459); assay: Inhibition of Kv1.4 (unknown origin) expressed in Xenopus laevis Oocyte cells by electrophysiological recordings relative to control; type: cell-based; conditions: concentration not given here; how it was run: as §1
[8] = biological target: T1, Potassium voltage-gated channel subfamily A member 3; assay: Selectivity ratio of IC50 for inhibition of human Kv1.3 expressed in mouse LTK- cells to IC50 for inhibition of human Kv1.3 expressed in Xenopus laevis Oocyte cells; type: cell-based
T-cell line [9] = assay: Cytotoxicity against human PBMC derived PHA-activated T-lymphocytes assessed as effect on total cell number at 30 uM incubated for 5 days by bright-field microscopic analysis; type: toxicity, cell-based; conditions: 120 h, time 5 day
How it was run: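 Ficoll-purified PBMC at 1.5 × 10⁶ cells/mL in RPMI/10% heat-inactivated serum/2 mM L-glutamine, stimulated with PHA-L 240 ng/mL and exposed to compounds (30 μM) for 5 days. Cells then counted to give total cell number.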

[10] = biological target: Potassium voltage-gated channel subfamily A member 6 (Homo sapiens) (UniProt P17658); assay: Inhibition of Kv1.6 (unknown origin) expressed in Xenopus laevis Oocyte cells by electrophysiological recordings relative to control; type: cell-based; conditions: concentration not given here; how it was run: as §1
[11] = biological target: T1, Potassium voltage-gated channel subfamily A member 3; assay: Inhibition of human Kv1.3 expressed in mouse LTK- cells by manual patch clamp electrophysiological recording; type: cell-based
How it was run: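 Mouse Ltk⁻ fibroblasts in DMEM/10% horse serum transiently transfected with hKv1.3 plasmid plus eGFP marker, and recorded 24 h later. Whole-cell patch clamp at 20–23 °C. Compounds diluted from DMSO stocks with final DMSO ≤0.1%, with 0.1% DMSO as vehicle control. Normalized current plotted against concentration and fitted with the Hill equation for IC50; mean ± SEM, n = cells.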

[12] = biological target: Potassium voltage-gated channel subfamily A member 2 (Homo sapiens, UniProt P16389); assay: Inhibition of Kv1.2 (unknown origin) expressed in Xenopus laevis Oocyte cells by electrophysiological recording; type: cell-based; how it was run: as §1
[13] = biological target: Potassium voltage-gated channel subfamily A member 1 (Homo sapiens, UniProt Q09470); assay: Inhibition of Kv1.1 (unknown origin) expressed in Xenopus laevis Oocyte cells by electrophysiological recording; type: cell-based; how it was run: as §1
T-cell [14] = assay: Induction of cell cycle arrest at G0/G1 phase in human PBMC derived PHA-activated T-lymphocytes assessed as reduction S phase cells at 30 uM measured after 5 days by flow cytometric analysis; type: functional, cell-based; conditions: time 5.0 day
How it was run: (§3)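 PHA-activated PBMC exposed to compounds (30 μM) for 5 days in RPMI/10% heat-inactivated calf serum/2 mM L-glutamine, scraped off and incubated 1 h at 4 °C in the dark. Cell cycle read by flow cytometry and scored as G0/G1 versus cycling (S+G2/M) percentage. Mean ± SD of 3 experiments; unpaired t-test against untreated cells.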

hERG (KCNH2) = hERG (KCNH2) (Homo sapiens, UniProt Q12809); assay: Inhibition of hERG overexpressed in HEK293 cells at 5 uM relative to control; type: toxicity, cell-based; conditions: HEK293 cells overexpressing hERG
T-cell [15] = assay: Induction of cell cycle arrest at G0/G1 phase in human PBMC derived PHA-activated T-lymphocytes assessed as reduction G2/M phase cells at 30 uM measured after 5 days by flow cytometric analysis; type: functional, cell-based; conditions: time 5.0 day; how it was run: as §3
[16] = biological target: T1, Potassium voltage-gated channel subfamily A member 3; assay: Inhibition of Kv1.3 (unknown origin) expressed in human PBMC derived PHA-activated T-lymphocyte cells assessed as reduction in total outward potassium current at 5 uM by patch clamp electrophysiology method; type: cell-based
How it was run: (§4)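 Whole-cell recording on PBMC stimulated 5 days with PHA-L (240 ng/mL); about 90% of cells CD3⁺. Large cells chosen; cells with currents ≤500–600 pA discarded. Bath in mM: 130 NaCl, 5 KCl, 2 CaCl₂, 2 MgCl₂, 10 HEPES, 5 glucose, pH 7.4; pipette KF-based with 11 EGTA, pH 7.2. Leak-subtracted two-step outward K⁺ current. Single concentration 5 μM, or 0.05 nM–50 μM for curves; peak normalized to control.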

[17] = biological target: T1, Potassium voltage-gated channel subfamily A member 3; assay: Inhibition of Kv1.3 (unknown origin) expressed in PBMC derived PHA-activated T-lymphocyte cells incubated for 5 days by manual patch clamp method; type: cell-based; how it was run: as §4
[18] = Stability of compound in PBS at pH 7.4 measured for >=120 hrs by HPLC analysis; type: physicochemical; conditions: buffer, pH 7.4, 120 h
How it was run: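 Aqueous stability: 10 mM DMSO stock diluted to a final 50 μM in PBS pH 7.4 with 20% MeCN and 0.5% DMSO, filtered, held at 37 °C. UPLC (BEH C18, 280 nm) injections every 4 h for the first 24 h, then every 8 h. Analyte AUC plotted against time; triplicates.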

[19] = biological target: T1, Potassium voltage-gated channel subfamily A member 3; assay: Inhibition of human Kv1.3 expressed in Xenopus laevis Oocyte cells at 10 uM by manual patch clamp method relative to control; type: cell-based; how it was run: as §2

T1 sequence (P22001 whole entry): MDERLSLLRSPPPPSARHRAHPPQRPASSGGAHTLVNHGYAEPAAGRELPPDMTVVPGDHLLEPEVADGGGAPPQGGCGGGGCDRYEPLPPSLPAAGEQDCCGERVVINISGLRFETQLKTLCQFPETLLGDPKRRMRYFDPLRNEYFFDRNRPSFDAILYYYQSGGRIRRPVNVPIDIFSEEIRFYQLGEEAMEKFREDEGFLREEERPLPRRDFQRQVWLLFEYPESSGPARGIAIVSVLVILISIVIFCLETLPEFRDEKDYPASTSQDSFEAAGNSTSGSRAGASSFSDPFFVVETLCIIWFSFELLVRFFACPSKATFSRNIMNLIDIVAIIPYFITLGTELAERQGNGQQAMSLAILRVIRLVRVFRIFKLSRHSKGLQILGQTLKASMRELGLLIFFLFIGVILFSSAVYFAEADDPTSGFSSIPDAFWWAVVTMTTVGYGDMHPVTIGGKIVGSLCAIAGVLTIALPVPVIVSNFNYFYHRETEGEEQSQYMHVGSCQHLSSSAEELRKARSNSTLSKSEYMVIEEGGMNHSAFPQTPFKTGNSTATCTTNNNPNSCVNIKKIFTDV
Sequence of Potassium voltage-gated channel subfamily A member 5 (Homo sapiens) (P22460 whole entry): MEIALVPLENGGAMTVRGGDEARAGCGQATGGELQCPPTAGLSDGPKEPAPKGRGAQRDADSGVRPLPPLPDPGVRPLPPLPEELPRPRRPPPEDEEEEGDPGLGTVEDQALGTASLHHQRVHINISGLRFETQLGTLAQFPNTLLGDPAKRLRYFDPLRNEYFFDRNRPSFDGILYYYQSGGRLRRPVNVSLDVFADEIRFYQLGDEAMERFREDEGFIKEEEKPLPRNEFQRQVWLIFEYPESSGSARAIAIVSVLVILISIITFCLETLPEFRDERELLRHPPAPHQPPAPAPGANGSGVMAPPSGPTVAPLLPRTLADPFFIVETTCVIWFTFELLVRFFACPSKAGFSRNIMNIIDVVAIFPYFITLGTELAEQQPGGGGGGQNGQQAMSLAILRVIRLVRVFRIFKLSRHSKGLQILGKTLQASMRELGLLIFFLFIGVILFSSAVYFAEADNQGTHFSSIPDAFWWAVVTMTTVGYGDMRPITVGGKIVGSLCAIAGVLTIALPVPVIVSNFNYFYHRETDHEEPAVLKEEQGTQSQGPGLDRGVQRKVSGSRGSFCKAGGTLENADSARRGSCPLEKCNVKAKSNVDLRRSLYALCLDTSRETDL
Sequence of Potassium voltage-gated channel subfamily A member 2 (P16389 whole entry): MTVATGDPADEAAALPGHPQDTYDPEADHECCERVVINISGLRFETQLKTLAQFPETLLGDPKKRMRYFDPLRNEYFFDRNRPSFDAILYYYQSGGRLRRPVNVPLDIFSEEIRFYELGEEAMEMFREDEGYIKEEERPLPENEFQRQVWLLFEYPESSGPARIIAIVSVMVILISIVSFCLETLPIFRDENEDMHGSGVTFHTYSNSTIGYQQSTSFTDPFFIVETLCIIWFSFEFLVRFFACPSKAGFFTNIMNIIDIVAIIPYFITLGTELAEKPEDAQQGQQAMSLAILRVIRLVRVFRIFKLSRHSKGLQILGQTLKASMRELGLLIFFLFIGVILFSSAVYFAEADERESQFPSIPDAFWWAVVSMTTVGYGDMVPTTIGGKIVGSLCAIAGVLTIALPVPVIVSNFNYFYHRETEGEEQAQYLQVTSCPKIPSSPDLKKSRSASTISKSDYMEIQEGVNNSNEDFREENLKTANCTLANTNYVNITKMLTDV
Sequence of hERG (KCNH2) (Q12809 whole entry): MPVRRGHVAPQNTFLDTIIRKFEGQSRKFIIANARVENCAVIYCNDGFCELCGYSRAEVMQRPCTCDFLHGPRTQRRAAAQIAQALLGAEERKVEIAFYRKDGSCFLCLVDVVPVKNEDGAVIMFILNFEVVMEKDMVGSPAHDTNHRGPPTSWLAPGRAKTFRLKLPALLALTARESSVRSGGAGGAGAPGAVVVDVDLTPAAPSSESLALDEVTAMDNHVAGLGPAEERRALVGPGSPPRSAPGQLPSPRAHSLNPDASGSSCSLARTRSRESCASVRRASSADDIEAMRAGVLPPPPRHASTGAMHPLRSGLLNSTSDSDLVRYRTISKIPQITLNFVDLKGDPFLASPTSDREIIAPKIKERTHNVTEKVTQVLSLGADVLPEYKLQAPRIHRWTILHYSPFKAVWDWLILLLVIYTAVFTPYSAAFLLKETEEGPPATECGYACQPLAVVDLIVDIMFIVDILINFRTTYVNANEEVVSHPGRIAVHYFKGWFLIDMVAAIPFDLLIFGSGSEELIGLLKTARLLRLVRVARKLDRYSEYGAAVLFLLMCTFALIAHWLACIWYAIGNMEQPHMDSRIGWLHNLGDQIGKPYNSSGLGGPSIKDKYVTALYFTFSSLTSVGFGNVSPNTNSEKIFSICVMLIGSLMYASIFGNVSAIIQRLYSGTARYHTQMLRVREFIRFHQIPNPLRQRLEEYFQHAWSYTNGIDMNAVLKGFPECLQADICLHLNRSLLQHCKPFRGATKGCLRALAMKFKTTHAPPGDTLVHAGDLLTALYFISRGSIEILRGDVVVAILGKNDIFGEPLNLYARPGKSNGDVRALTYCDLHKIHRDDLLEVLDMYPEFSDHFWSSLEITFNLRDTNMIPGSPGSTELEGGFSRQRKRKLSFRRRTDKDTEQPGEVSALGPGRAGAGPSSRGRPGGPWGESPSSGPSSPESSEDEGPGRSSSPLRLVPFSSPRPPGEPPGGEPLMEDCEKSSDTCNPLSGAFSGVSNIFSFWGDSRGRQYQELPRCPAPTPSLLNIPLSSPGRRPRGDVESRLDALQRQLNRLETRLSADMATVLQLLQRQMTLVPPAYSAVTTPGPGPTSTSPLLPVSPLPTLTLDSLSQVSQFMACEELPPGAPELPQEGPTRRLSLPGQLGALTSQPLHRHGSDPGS
Sequence of Potassium voltage-gated channel subfamily A member 4 (Homo sapiens) (P22459 whole entry): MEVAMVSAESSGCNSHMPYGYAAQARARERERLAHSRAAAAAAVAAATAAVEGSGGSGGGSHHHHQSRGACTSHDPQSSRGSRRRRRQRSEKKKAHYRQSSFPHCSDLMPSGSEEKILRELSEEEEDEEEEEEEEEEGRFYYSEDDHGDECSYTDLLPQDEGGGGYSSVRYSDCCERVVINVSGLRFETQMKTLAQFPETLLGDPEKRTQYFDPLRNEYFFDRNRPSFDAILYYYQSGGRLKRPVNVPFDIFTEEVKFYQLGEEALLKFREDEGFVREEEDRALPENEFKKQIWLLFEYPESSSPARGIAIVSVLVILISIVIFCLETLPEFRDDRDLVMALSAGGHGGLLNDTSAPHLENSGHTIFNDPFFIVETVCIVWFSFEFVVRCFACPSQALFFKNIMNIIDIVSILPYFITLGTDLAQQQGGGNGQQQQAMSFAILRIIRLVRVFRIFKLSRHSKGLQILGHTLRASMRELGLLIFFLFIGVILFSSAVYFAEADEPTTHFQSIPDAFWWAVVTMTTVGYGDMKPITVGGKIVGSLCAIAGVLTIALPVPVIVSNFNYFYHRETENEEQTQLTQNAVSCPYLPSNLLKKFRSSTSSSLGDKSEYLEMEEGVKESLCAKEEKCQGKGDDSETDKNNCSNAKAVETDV
Sequence of Potassium voltage-gated channel subfamily A member 6 (Homo sapiens) (P17658 whole entry): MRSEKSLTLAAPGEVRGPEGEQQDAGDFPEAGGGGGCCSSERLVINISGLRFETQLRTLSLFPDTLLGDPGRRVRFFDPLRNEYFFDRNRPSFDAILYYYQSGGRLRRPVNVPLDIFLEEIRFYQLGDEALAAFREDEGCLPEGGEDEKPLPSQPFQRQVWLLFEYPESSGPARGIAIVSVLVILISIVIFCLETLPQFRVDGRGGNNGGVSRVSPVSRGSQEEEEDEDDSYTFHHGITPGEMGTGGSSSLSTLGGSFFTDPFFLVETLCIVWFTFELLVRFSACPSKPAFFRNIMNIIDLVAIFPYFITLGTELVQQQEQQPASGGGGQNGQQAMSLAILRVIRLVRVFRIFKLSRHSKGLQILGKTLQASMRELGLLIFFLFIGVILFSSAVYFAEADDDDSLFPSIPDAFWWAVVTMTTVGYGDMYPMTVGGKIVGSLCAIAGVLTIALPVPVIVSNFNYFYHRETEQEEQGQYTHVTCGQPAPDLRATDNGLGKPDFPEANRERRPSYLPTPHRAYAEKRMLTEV
Sequence of Potassium voltage-gated channel subfamily A member 1 (Q09470 whole entry): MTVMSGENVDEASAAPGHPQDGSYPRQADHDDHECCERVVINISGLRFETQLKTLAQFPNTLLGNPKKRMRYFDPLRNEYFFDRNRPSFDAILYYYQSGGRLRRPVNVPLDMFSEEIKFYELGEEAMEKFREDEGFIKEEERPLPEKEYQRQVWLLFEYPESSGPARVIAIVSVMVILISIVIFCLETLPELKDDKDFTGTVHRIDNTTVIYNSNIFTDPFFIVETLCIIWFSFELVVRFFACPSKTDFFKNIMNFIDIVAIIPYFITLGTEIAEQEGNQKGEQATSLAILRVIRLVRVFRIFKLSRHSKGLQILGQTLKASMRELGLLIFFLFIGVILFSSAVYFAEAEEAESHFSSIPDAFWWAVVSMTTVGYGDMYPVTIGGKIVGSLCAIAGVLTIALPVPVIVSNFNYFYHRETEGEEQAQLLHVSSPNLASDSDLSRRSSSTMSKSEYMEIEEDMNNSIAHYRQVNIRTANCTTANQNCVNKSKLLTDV

CCCNC(=O)O[C@H]1CC[C@@](CNC(=O)c2ccccc2OC)(c2ccsc2)CC1
inhibition (T-cell [1]): Active
inhibition [2]: 11.4%
inhibition [3]: 27%
Activity (T-cell line [4]): Non-Toxic
solubility thermodynamic at 24 h [5]: 22 µM (≈ 9.47 µg/mL)
IC50 [6]: 136 nM
inhibition [7]: 6.4%
Ratio IC50 [8]: < 2
Activity (T-cell line [9]): Non-Toxic
inhibition [10]: -1.1%
IC50 [11]: 230 nM
IC50 [12]: 308 nM
IC50 [13]: 124 nM
Activity (T-cell [14]): Active
inhibition at 5 µM (hERG (KCNH2)): 21%
Activity (T-cell [15]): Active
inhibition [16]: Active
IC50 [17]: 26.1 nM
Stability [18]: Stable
inhibition [19]: 90.7%
